This is an account of results in ChEMBL document CHEMBL1165965, “Synthesis and structure-activity relationships of 1,2,3,4-tetrahydropyrido[2,3-b]pyrazines as potent and selective inhibitors of the anaplastic lymphoma kinase” (Bioorg Med Chem, 2010).

Bounds are passed on as bounds.

The term inhibition denotes the share of the control response that was lost under treatment. High values mean a strong effect, low ones a weak effect.

The test system of experiment [1] is Mast/stem cell growth factor receptor Kit (Homo sapiens), P10721 [V559D]. Put plainly: Inhibition of KIT V559D mutant at 1 uM. The procedure, abridged: (§1)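 Single-concentration screen on the Ambit KINOMEscan platform, run against a panel of 250–400 kinases. Per-kinase inhibition was also summarized as S(90), the fraction of kinases inhibited by more than 90%.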
Sequence of Mast/stem cell growth factor receptor Kit (Homo sapiens), P10721 [V559D] (P10721 whole entry V559D): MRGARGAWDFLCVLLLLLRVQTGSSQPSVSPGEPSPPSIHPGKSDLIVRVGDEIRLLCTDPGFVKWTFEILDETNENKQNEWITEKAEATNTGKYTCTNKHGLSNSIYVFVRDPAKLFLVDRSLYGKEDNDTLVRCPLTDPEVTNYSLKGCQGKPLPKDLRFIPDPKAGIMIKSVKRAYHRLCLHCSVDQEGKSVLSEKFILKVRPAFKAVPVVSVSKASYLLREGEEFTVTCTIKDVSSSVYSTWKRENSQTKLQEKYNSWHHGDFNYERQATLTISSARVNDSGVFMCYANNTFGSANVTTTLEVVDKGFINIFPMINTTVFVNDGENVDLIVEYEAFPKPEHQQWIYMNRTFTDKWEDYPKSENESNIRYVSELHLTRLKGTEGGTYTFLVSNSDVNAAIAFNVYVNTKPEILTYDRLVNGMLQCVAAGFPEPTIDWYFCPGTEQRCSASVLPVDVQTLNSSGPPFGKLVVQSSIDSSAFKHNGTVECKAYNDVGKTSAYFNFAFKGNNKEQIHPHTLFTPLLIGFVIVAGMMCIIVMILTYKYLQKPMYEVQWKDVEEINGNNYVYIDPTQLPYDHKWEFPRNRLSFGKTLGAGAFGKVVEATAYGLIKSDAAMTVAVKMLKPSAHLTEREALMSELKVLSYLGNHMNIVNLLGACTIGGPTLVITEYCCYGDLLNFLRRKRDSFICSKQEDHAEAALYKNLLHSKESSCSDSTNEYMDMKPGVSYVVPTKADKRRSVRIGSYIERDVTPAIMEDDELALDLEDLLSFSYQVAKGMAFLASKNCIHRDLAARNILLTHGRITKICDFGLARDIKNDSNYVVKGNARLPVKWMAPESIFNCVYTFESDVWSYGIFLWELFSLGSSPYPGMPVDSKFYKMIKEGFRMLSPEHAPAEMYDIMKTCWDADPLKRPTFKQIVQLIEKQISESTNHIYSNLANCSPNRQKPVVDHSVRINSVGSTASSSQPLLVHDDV

The target in experiment [2] is Proto-oncogene tyrosine-protein kinase ROS (Homo sapiens) (UniProt P08922). Put plainly: Inhibition of ROS1 at 1 uM. The gist of the method: as §1
Sequence of Proto-oncogene tyrosine-protein kinase ROS (Homo sapiens) (P08922 whole entry): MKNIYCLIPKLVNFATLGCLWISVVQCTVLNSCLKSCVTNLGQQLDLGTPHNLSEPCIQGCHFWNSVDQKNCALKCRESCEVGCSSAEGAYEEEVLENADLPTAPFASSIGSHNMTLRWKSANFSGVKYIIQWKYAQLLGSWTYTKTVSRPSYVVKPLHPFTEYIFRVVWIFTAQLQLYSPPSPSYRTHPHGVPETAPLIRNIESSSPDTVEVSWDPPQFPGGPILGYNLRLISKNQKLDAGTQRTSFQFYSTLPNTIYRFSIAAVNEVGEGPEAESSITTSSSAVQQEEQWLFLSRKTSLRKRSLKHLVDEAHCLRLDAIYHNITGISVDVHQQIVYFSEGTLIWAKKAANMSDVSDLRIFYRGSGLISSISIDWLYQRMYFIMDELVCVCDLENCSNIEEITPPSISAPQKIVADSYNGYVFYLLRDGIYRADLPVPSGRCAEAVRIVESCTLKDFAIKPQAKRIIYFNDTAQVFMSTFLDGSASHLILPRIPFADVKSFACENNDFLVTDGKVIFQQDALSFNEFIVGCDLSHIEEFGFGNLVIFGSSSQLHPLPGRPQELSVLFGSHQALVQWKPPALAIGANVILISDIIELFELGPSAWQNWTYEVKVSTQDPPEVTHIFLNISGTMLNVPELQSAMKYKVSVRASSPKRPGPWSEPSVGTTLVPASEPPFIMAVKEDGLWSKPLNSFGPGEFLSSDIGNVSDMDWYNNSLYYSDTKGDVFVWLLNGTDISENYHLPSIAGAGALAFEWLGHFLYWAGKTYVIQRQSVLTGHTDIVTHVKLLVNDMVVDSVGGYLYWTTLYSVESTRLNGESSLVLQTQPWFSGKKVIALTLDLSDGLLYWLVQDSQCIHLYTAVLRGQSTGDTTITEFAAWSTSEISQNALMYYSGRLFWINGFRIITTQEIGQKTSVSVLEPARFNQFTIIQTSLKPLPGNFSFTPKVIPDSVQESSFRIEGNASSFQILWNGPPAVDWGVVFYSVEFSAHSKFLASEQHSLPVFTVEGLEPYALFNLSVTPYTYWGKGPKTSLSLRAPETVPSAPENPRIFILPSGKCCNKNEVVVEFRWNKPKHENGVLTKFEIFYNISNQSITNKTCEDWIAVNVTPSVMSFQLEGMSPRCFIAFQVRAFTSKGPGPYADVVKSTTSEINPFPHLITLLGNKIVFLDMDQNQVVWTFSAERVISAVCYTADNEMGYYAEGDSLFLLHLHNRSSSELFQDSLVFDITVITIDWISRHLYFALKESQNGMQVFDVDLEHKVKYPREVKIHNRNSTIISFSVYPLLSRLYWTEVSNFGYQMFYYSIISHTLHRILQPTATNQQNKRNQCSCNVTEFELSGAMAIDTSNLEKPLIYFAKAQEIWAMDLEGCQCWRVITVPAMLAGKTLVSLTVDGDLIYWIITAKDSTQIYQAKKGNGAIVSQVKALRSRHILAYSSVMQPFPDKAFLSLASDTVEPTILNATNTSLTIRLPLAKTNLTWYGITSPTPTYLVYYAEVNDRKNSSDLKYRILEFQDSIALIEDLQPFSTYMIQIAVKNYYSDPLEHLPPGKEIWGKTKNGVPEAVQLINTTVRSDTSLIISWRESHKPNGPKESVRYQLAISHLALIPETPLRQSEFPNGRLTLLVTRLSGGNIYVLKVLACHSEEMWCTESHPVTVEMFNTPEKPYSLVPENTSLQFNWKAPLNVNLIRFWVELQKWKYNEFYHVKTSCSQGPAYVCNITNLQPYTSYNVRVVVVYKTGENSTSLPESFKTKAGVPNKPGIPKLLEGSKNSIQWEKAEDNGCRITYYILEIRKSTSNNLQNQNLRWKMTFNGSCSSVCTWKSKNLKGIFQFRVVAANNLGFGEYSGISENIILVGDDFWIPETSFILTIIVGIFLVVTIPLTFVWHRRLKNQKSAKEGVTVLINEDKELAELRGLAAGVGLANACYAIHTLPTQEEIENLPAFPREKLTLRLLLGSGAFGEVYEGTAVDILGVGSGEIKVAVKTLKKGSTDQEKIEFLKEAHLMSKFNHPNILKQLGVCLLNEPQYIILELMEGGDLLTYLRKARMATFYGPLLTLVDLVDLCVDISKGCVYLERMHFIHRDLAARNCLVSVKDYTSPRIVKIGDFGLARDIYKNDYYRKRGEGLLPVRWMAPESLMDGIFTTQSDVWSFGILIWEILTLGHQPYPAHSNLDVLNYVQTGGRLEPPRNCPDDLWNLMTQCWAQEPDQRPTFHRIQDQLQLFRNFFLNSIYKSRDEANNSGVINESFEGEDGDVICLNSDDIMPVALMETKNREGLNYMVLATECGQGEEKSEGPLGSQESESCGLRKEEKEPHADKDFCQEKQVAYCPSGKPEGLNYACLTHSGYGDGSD
For experiment [3], the target named is Receptor-type tyrosine-protein kinase FLT3 (Homo sapiens) (UniProt P36888). Briefly: Inhibition of FLT3 at 1 uM. The procedure, abridged:
as §1

Experiment [4] deals with Tyrosine-protein kinase ABL1 (Homo sapiens), P00519 [T315I]. Put plainly: Inhibition of ABL1 T315I mutant at 1 uM. The gist of the method:
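Ambit KINOMEscan screen at a single concentration across a 250–400 kinase panel, recorded as percent inhibition. Selectivity was expressed as S(90), the fraction of kinases inhibited >90%.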

In experiment [5] the target is Tyrosine-protein kinase Fer (Homo sapiens) (UniProt P16591). Put plainly: Inhibition of FER at 1 uM. The procedure, abridged: (§2)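 Single-concentration screen using Ambit Bioscience KINOMEscan technology across a panel of 250–400 kinases. Per-kinase inhibition from this screen was summarized as S(90), the fraction of kinases inhibited by more than 90%.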
Sequence of Tyrosine-protein kinase Fer (Homo sapiens) (P16591 whole entry, looked up): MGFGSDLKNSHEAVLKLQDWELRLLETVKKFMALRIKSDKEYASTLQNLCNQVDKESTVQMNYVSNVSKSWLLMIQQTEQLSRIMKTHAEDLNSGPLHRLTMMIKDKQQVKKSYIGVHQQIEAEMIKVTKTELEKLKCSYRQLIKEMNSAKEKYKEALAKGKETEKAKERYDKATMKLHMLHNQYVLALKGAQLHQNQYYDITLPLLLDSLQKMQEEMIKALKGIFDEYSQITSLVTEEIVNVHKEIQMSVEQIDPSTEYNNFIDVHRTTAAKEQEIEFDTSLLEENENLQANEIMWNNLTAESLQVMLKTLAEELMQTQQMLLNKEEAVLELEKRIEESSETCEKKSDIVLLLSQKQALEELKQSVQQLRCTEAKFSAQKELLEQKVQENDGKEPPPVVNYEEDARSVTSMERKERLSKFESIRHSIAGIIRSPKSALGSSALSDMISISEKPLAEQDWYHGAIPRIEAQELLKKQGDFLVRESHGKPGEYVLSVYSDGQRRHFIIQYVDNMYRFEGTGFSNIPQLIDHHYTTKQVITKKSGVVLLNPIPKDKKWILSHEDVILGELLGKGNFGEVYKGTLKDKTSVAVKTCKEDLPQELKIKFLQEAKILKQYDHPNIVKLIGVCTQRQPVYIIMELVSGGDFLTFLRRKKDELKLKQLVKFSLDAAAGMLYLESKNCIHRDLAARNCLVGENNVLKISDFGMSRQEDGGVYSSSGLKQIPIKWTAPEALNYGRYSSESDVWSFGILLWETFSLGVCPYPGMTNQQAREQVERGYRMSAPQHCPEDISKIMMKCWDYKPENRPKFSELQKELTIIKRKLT
For experiment [6], the target named is T1, Ephrin type-B receptor 4 (Homo sapiens) (UniProt P54760).
T1 sequence (whole entry): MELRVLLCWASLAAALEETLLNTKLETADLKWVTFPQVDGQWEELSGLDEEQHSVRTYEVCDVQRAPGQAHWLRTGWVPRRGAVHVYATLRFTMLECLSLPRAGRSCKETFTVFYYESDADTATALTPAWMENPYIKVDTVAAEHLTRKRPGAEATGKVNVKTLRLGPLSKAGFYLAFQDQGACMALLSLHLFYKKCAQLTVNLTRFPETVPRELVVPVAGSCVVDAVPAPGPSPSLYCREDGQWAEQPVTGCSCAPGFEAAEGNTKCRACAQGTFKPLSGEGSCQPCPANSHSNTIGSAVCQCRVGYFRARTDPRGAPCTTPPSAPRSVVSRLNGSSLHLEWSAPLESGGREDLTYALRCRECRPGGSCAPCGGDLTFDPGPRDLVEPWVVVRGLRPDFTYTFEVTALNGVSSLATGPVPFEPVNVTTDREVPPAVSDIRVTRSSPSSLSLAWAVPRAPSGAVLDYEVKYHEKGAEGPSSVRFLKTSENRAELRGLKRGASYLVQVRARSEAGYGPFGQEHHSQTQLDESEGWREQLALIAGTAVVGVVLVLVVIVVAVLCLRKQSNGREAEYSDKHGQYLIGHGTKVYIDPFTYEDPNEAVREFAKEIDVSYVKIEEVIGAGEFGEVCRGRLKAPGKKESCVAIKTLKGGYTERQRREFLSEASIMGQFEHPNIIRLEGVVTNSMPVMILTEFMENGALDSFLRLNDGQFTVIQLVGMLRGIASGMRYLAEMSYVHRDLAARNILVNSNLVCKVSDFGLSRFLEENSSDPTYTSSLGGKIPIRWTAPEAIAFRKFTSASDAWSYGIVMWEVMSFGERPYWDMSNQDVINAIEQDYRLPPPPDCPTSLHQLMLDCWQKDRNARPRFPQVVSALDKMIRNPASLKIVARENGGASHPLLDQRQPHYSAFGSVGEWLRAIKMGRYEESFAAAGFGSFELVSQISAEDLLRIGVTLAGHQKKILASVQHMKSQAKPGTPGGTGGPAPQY
Briefly: Inhibition of EPHB4 at 1 uM. The procedure, abridged:
as §2

Experiment [7] concerns the target SRSF protein kinase 3 (Homo sapiens) (UniProt Q9UPE1). Briefly: Inhibition of SRPK3 at 1 uM.
Experiment [8] has as its target T2, Cyclin-dependent kinase 11A (Homo sapiens) (UniProt Q9UQ88).
T2 sequence (whole entry): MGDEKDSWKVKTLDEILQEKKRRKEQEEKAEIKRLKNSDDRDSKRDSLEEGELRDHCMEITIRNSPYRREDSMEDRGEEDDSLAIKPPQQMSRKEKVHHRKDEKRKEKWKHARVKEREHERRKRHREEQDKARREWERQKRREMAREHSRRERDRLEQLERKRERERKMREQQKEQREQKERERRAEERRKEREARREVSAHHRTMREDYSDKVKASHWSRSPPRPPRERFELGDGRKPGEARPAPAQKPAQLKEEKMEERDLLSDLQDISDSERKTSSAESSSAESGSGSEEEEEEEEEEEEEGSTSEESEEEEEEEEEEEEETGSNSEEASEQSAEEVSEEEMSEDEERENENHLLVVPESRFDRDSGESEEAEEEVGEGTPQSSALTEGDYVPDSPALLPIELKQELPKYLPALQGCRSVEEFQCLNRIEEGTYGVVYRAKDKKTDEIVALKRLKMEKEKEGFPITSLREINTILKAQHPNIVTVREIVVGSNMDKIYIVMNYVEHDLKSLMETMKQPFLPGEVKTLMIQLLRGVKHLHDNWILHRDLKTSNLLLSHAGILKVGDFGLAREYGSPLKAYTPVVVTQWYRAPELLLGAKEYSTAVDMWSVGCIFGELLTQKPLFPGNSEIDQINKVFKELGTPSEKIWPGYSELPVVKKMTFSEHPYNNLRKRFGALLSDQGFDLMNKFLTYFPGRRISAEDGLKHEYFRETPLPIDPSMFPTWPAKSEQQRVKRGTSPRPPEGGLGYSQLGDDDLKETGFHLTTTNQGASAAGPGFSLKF
Put plainly: Inhibition of CDC2L2 at 1 uM.

Sequence of Receptor-type tyrosine-protein kinase FLT3 (Homo sapiens) (P36888 whole entry): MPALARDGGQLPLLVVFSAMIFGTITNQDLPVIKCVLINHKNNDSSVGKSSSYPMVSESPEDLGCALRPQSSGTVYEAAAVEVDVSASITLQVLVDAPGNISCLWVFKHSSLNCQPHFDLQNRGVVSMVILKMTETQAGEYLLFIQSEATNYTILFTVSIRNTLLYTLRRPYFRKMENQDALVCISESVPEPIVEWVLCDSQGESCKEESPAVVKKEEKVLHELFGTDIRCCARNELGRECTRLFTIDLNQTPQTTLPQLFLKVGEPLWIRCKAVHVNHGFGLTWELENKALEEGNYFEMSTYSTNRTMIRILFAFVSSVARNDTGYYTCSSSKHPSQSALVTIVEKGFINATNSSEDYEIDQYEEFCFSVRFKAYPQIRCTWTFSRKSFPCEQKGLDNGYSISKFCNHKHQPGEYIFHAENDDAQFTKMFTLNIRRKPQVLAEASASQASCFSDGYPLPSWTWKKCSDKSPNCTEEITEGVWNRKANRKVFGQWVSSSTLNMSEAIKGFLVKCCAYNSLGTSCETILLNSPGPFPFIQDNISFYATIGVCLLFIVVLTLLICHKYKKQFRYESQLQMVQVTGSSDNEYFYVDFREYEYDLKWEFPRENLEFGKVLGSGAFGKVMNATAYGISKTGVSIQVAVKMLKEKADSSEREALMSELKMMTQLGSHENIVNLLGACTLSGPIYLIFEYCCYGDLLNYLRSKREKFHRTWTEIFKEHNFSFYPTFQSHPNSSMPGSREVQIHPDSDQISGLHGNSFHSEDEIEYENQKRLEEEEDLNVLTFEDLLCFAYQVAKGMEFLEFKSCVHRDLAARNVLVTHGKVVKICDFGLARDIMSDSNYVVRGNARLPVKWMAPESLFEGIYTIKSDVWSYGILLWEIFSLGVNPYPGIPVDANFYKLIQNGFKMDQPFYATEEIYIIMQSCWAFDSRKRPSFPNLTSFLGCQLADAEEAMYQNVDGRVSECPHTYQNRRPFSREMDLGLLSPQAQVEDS

Consider `O=C(c1ccc(-c2cnc3c(c2)N(Cc2cc(Cl)ccc2C(F)(F)F)CCN3)cc1)N1CCCCC1`, for which the inhibition in experiment [1], in experiment [2], in experiment [3], in experiment [4], in experiment [5] and in experiment [6] was less than 50% in each case.

As for `CN1CCN(c2ccc(-c3cnc4c(c3)N(Cc3c(F)ccc(F)c3Cl)CCN4)cn2)CC1`, the inhibition was 69% in experiment [1]; 73% in experiment [2]; less than 50% in experiment [3]; less than 50% in experiment [7]; 95% in experiment [4]; less than 50% in experiment [5]. Also, the inhibition in experiment [8] and in experiment [6] was less than 50% in each case.

As to `COC1CCN(C(=O)c2ccc(-c3cnc4c(c3)N(Cc3cc(Cl)ccc3C(F)(F)F)CCN4)cc2)CC1`, the inhibition was less than 50% in experiment [1]; 78.2% in experiment [2]; 80.7% in experiment [3]; less than 50% in experiment [4]; less than 50% in experiment [5]; less than 50% in experiment [6].

On to `O=C(O)c1ccc(-c2cnc3c(c2)N(Cc2cc(Cl)ccc2C(F)(F)F)CCN3)cc1`, for which the inhibition in experiment [1] was less than 50%; in experiment [2] it was 66.7%; in experiment [3], less than 50%; in experiment [5], less than 50%; in experiment [6], less than 50%.

For `FC(F)(F)c1ccc(Cl)cc1CN1CCNc2ncc(-c3ccnc(N4CCNCC4)c3)cc21`, the inhibition was 97% in experiment [1]; 92% in experiment [2]; 95% in experiment [3]; less than 50% in experiment [7]; less than 50% in experiment [4]; 97% in experiment [5]. The inhibition in experiment [8] and in experiment [6] was less than 50% throughout.

Turning to `CN1CCN(c2ccc(-c3cnc4c(c3)N(Cc3cc(Cl)ccc3Cl)CCN4)cn2)CC1`, the inhibition in experiment [1] was 82%; in experiment [2] it was less than 50%; in experiment [3], 90%; in experiment [7] it was less than 50%; in experiment [4] it was less than 50%; in experiment [5], less than 50%. The inhibition in experiment [8] and in experiment [6] was less than 50% throughout.

`O=C(c1ccc(-c2cnc3c(c2)N(Cc2cc(Cl)ccc2C(F)(F)F)CCN3)cc1)N1CCC(N2CCCC2)CC1`: the inhibition was 91.9% in experiment [1]; 80.7% in experiment [2]; 99.3% in experiment [3]; 83.2% in experiment [4]; less than 50% in experiment [5]; less than 50% in experiment [6].

For `CN1CCN(c2ccc(-c3cnc4c(c3)N(Cc3cc(Cl)ccc3C(F)(F)F)CCN4)cn2)CC1`, the inhibition was less than 50% in experiment [1]; 72% in experiment [2]; 88% in experiment [3]; less than 50% in experiment [7]; less than 50% in experiment [4]; less than 50% in experiment [5]. Further, the inhibition in experiment [8] and in experiment [6] was less than 50% in each case.

On to `CC(=O)N1CCN(c2cc(-c3cnc4c(c3)N(Cc3cc(Cl)ccc3C(F)(F)F)CCN4)ccn2)CC1`, for which the inhibition in experiment [1] is less than 50%; in experiment [2] it was 79%; in experiment [3], 83%; in experiment [7], less than 50%; in experiment [4], less than 50%; in experiment [5], less than 50%. Moreover, the inhibition in experiment [8] and in experiment [6] was less than 50% throughout.

Regarding `CN1CCN(c2ccc(-c3cnc4c(c3)N(Cc3cc(F)ccc3F)CCN4)cn2)CC1`, the inhibition in experiment [1] was less than 50%; in experiment [2], 67.5%; in experiment [3] it was 64%; in experiment [7] it was less than 50%; in experiment [4], 80.4%; in experiment [5] it was less than 50%. Also, the inhibition in experiment [8] and in experiment [6] was less than 50% each time.
